Results pooled from the literature.
Compare with care: the assays were run in different laboratories.

| SMILES | system | conditions | measurement | value |
| --- | --- | --- | --- | --- |
| CN1CC[C@@H](c2c(O)cc(O)c3c(=O)cc(-c4ccc(C(F)(F)F)cc4Cl)oc23)[C@@H]1CO | human, plasma | oral, 50 mg, patients | Cmax | 86.3 ng/mL |
| CC(=O)N[C@H]1CC[C@H](NC(=O)CN2CCN(c3nncc(-c4ccc(C)cc4)n3)CC2)CC1 | male human, plasma | oral, 100 mg, single dose, fasted | Cmax | 1070 ng/mL |
| CC(C)C[C@H](NC(=O)[C@@H]1COCCCCCC(=O)NCC(=O)N2CCC[C@H]2C(=O)N1)C(=O)[C@@]1(C)CO1 | Caco-2 | 10 µM, 2 h, pH 7.4 | efflux ratio | ~22 |
| Cc1c(C(=O)O)ccc2c3n(nc12)[C@@H]1[C@H](C3)N(CC2CC2)[C@@]2(C(=O)Nc3cc(Cl)ccc32)[C@H]1c1cccc(Cl)c1F | female minipig, plasma | intravenous | Vd | 0.94 L/kg |
| Nc1ncn([C@H]2C[C@H](O)[C@@H](CO)O2)c(=O)n1 | female C57BL/6 mouse, plasma | intravenous, 0.4 mg/kg | Tmax | 4.98 min |
| CCOc1ccc(N(C)S(=O)(=O)c2cc(Cl)sc2C(=O)Nc2cc(Cl)cc(C(=O)O)c2)cc1OC | male C57BL/6 mouse, brain | intraperitoneal, 10 mg/kg | Tmax | 15 min |
| CNC(=O)n1ccc2cc(Oc3ccnc(NC(=O)c4ccc(C5CCN(CCO)CC5)cc4)c3)c(OCCOC)cc21 | human, plasma | oral, 35 mg, single dose, fasted, healthy volunteers | Cmax | 9.82 ng/mL |
| CC(C)NCC(O)COc1cccc2ccccc12 (stereo not shown) | Caco-2 | 5 µM, 2 h | efflux ratio | 0.72 |
| Cn1cc(Nc2nc(N)nc(-c3cccc(-n4ccc5cc(C6CC6)cc(F)c5c4=O)c3CO)n2)cn1 | human, plasma | oral, 600 mg, single dose, fasted, suspension | Cmax | 5360 ng/mL |
| CCN1CCN(Cc2ccc(NC(=O)c3ccc(C)c(NC(=O)c4cncc(-c5cccs5)c4)c3)cc2C(F)(F)F)CC1 | mouse, plasma | intraperitoneal, 10 mg/kg, single dose | Tmax | 30 min |
| N#C[C@@]12C[C@@H]1[C@@H](n1cnc3c(N[C@@H](C4CCC4)C4CC4)nc(I)nc31)[C@H](O)[C@@H]2O | Caco-2 | – | efflux ratio | 2.76 |
| COc1ccc([C@@H](O)c2cc(-c3ncnc4cc(N5CCOCC5)ccc34)c(F)cc2Cl)nn1 | human, plasma | oral, 150 mg, single dose, patients | Cmax | 1460 ng/mL |
| CCOC(=O)c1cc(Cl)cc(NC(=O)c2sc(Cl)cc2S(=O)(=O)N(C)c2ccc(OCC)c(OC)c2)c1 | male C57BL/6 mouse, brain | intraperitoneal, 10 mg/kg | Tmax | 15 min |
| CC(C(=O)Nc1c(F)cccc1F)N1CCN(c2ccccc2)CC1 (stereo not shown) | female C57BL/6 mouse, plasma | intraperitoneal, 10 mg/kg, single dose | Tmax | 15 min |
| C[C@H]1O[C@@H](O[C@H]2[C@@H](O)C[C@H](O[C@H]3[C@@H](O)C[C@H](O[C@H]4CC[C@@]5(C)[C@H](CC[C@@H]6[C@@H]5C[C@@H](O)[C@]5(C)[C@@H](C7=CC(=O)OC7)CC[C@]65O)C4)O[C@@H]3C)O[C@@H]2C)C[C@H](O)[C@@H]1O | Caco-2 | 5 µM, 2 h | efflux ratio | 50.7 |
| C=CS(=O)(=O)c1ccc(Nc2nc(OCC3CCCCC3)c3nc[nH]c3n2)cc1 | male BALB/c mouse, plasma | intravenous, 20 mg/kg, single dose | Tmax | 4.8 min |
| Cc1c(N(C)C)ccc2cc(C(=O)NS(=O)(=O)c3ccccc3-c3ccccc3)oc12 | Caco-2 | 2 µM, 2 h, pH 7.2 | efflux ratio | 0.7 |
| Cl.[2H]C([2H])([2H])CC(=O)c1cnc(NC(=O)C2CC2)cc1Nc1cccc(-c2ncn(C([2H])([2H])[2H])n2)c1OC | human, plasma | oral, 10 mg, multiple doses, once daily, fasted | Cmax | 99.5 ng/mL |
| CC(C)n1c(Nc2cccnc2)nc2cnc(Nc3ccc(N4CCN(C)CC4)cc3)nc21 | male human, plasma | oral, 150 mg, single dose | Cmax | 76.1 ng/mL |
